# HIV Env fusion = inhibitors of HIV-1 Env-driven cell-cell fusion, primary screen, HeLa-JRFL effector, CEM21 target cells, luciferase; inhibition, % at 12.3 µM; hit rate 1.1% among 360,000; AID 651610, 2012;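 active means mean replicate inhibition score of at least 50 and every replicate individually at or above 50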
# Glyco luc inh = increase of ERlucT glycosylation luciferase signal, primary screen, N-linked glycosylation inhibitor project, D54 ERlucT cells, luminescence, set 2; reporter increase, % at 12.5 µM; AID 588692, 2011; D54 ERlucT glycosylation luciferase reporter, 24 h; percent of 100 nM tunicamycin response; hit rate 0.23% among 360,000;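 active means mean luciferase reporter signal, scaled so untreated is 0 and the glycosylation-blocking control 100, at or above a set limit in every replicate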;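 further: luciferase carries N-glycosylation sites so blocking glycosylation raises the light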
# SR-BI DiI-HDL act = activators of SR-BI mediated DiI-HDL uptake, primary screen, ldlA[mSR-BI] CHO cells, DiI fluorescence; 3 h; 100 = double the neutral-control signal; activation, % at 12.5 µM; hit rate 0.096% among 320,000; AID 504775, 2011;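 active means mean replicate activation of at least 60% and every replicate at or above 60%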
#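 Assay system: CHO ldlA[mSR-BI] cells, LDL receptor-null, SR-BI overexpressing; medium: Ham's F12 with 0.5% BSA, HEPES 25 mM, pH 7.4; also added: DiI-HDL 10 µg/mL; timing: 3 h uptake period with compound, 37 °C; signal: DiI fluorescence, bottom read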
# Rtt109 Vps75 = inhibitors of C. albicans Rtt109/Vps75 HAT, primary screen, biochemical, ThioGlo CoA-SH fluorescence, plate reader | purified Rtt109/Vps75, 4 h | inhibition, % at 34.9 µM | hit rate 0.16% among 330,000 | AID 540336, 2011 | Histone acetyltransferase RTT109 (Candida albicans (strain SC5314 / ATCC MYA-2876)), …;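 active means inhibition of at least 50% in every replicate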
# Target sequence (Q5AAJ8 whole entry, looked up): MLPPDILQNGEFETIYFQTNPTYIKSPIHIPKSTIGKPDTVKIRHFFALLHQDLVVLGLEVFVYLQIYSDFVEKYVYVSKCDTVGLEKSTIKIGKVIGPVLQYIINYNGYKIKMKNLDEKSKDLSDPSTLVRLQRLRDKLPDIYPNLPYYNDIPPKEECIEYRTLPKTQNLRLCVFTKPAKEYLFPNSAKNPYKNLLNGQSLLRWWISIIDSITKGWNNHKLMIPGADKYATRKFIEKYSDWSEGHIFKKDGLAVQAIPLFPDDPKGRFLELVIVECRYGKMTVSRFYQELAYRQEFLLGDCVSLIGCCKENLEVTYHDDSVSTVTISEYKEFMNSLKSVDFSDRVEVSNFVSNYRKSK
# PglD DTNB = C. jejuni PglD acetyltransferase inhibitors, primary screen, biochemical, DTNB colorimetric, single point. UDP-N-acetylbacillosamine N-acetyltransferase PglD (Campylobacter jejuni). purified PglD enzyme, DTNB colorimetric CoA detection. inhibition, % at 12.5 µM. hit rate 0.098% among 360,000; in the data active means inhibition above about 16%, passing the limit was not always enough
# SR-BI DiI inh = inhibitors of SR-BI mediated HDL lipid uptake, primary screen, ldlA[mSR-BI] cells, fluorescence, single point; ldlA[mSR-BI] CHO cells, DiI-HDL uptake fluorescence, 3 h; inhibition, % at 12.5 µM; Scavenger receptor class B member 1 (Mus musculus), Q61009; AID 488896, 2010; hit rate 0.96% among 320,000;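 active means mean replicate inhibition of at least 70% and a set share of replicates each scoring 70 or more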
# Numbers stand for hits; - = inactive; ? = inconclusive; . = not tested or not shown; ! = not active in a repeat; [ ] = dose if it differs, or a comment. Sampled rows, rich in hits. Any-hit rate of the full collection: about 1.9%.
SMILES,HIV Env fusion,Glyco luc inh,SR-BI DiI-HDL act,Rtt109 Vps75,PglD DTNB,SR-BI DiI inh
COc1ccc(COCC23N=C4SCc5ccccc5CN4[C@H](c4ccccc4O2)[C@H]3COC(=O)c2ccccc2)cc1,69.3[16.7 µM],.,.,.,-,.
COc1ccccc1NC(=O)N(C)C[C@H]1Oc2ncc(C#CCC(C)C)cc2C(=O)N([C@@H](C)CO)C[C@H]1C,-,.,.,.,-,.
Cc1cccc(NC(=O)c2ccc([N+](=O)[O-])o2)c1C,-,-,-,-,-,-
O=C(C[C@@H]1CC[C@H](NC(=O)c2cccc(F)c2)[C@@H](CO)O1)NCc1ccc(Oc2ccccc2)cc1,-,.,.,.,-,.
Cc1cc2c([nH]c3ccccc32)c2c1OC(C)(C)C=C2,.,-,-,-,-,-
CC(C)c1cccc(NC(=O)C[C@H]2CC[C@H]3[C@@H](COc4ccc(NC(=O)c5ccc(C#N)cc5)cc4C(=O)N3C)O2)c1,-,.,.,.,.,.
CCOC(=O)C1CCN(C(=O)Nc2ccc(Cl)cc2Cl)CC1,-,-,-,-,-,80
Cc1cc(=O)oc2ccc(OCC(=O)N3CCc4ccccc43)cc12,.,-,-,-,-,78
CCOc1ccccc1NC(=O)c1cc(-c2ccccn2)nc2ccccc12,.,-,-,-,-,75
CN1CCc2cccc3c2[C@H]1Cc1ccc(O)c(O)c1-3,-,-,-,100!,-,-
CC1CCN(C(=O)c2cc3nc(-c4ccccc4)cc(-c4ccccc4)n3n2)CC1,77,-,-,-,-,-
CN(C)c1ccc2nc3ccc(=[N+](C)C)cc-3sc2c1,85,-,-,-,.,-
O=C(c1cc(-c2ccccc2)nc2ccccc12)N1CCN(c2ccccc2O)CC1,-,-,-,-,-,-
Cc1cc(C(=O)COc2ccc(-c3nnco3)cc2)c(C)n1Cc1ccccc1,65.2,-,-,-,-,-
Cc1ccc(S(=O)(=O)N(C)c2ccc(C(=O)N(C)Cc3nc4ccccc4c(=O)[nH]3)cc2)cc1,58.4,-,-,-,-,-
CCOC(=O)CSc1nc(C2CC2)cc(-c2ccc(F)cc2)c1C#N,-,-,-,-,-,72
COc1cc2sc3cc(NCc4ccc5c(c4)OCO5)ccc3c(=O)c2cc1OC,-,-,-,-,-,73
CC(C)NC(=O)N[C@@H]1C=C[C@@H](CC(=O)N2CCCCC2)O[C@H]1CO,-,.,.,.,-,.
CCN(CC(=O)NCc1ccc(Cl)cc1)S(=O)(=O)c1ccc(F)cc1,-,-,-,-,-,-
NC(=S)N/N=C/c1ccc(-c2cc(Cl)cc(Cl)c2)o1,.,-,-,-,-,78
COc1ccc(-c2nc(NC(=O)c3[nH]c(C)c(C(C)=O)c3C)sc2C)cc1,-,-,-,-,.,76.3
Cc1cc(C)c(C)c(N=Nc2nc3ccccc3n2C)c1C,-,-,-,-,.,79
Cc1ccc2nc(N(CCCN(C)C)C(=O)c3sc4ccccc4c3Cl)sc2c1,.,-,-,55,-,-
COCC(=O)Nc1ccc2c(c1)C(=O)N(C)[C@H]1CC[C@@H](CC(=O)NC3CCCC3)O[C@@H]1CO2,-,.,.,.,-,.
COC(=O)Cn1cnc2c(Cl)nc(F)nc21,89,-,-,-,-,-
SMILES,HIV Env fusion,Glyco luc inh,SR-BI DiI-HDL act,Rtt109 Vps75,PglD DTNB,SR-BI DiI inh
C[C@H]1CCCCO[C@@H](CN(C)C(=O)Cc2ccccc2)[C@@H](C)CN([C@@H](C)CO)C(=O)c2cc(NS(=O)(=O)c3cn(C)cn3)ccc2O1,-,.,.,.,-,.
O=C(CNC(=O)c1cccc(Br)c1)N/N=C/c1cccs1,-,-,-,59,-,-
C[C@H]1CN([C@@H](C)CO)S(=O)(=O)c2ccc(C3=CCCC3)cc2O[C@H]1CN(C)S(=O)(=O)c1ccc(F)cc1,-,.,.,.,-,.
Cc1[nH]c2c(ccc3cccnc32)c1C,-,-,-,-,-,-
CC1(C(=O)NCc2ccccc2)Cc2c(-c3cccc(C(N)=O)c3)ccnc2O1 (stereo not given),-,?,.,.,-,.
O=C(Nc1ccc2c(c1)[C@@H]1C[C@H](CC(=O)N3CCOCC3)O[C@H](CO)[C@@H]1O2)NC1CCCC1,.,.,.,.,-,.
O=C(Nc1ccc2c(c1)[C@@H]1C[C@@H](CC(=O)N3CCc4ccccc4C3)O[C@@H](CO)[C@@H]1O2)C1CCC1,-,.,.,.,-,.
O=C(CN1CCN(c2ccc(O)cc2)CC1)Nc1ccc2c(c1)OCCCO2,-,-,-,-,-,75
CN=c1scc(-c2ccc(F)cc2)n1/N=C/c1ccc(O)c(O)c1,-,-,-,-,.,78
COc1ccc2c3c(n(C)c2c1)[C@H](CO)N(C(=O)Nc1ccc(F)cc1)CC31CN(Cc2cccnc2)C1,-,.,.,.,.,.
O=C(/C=C/c1ccc(Cl)cc1)N1CCN(CCN2C(=O)c3cccc4cccc(c34)C2=O)CC1,-,-,-,-,-,77.9
COc1cccc(N(C(=O)CCl)C(C(=O)NCCc2ccccc2)c2cccs2)c1 (stereo not given),65,-,-,-,-,-
O=C(CCn1c(=O)c2ccccc2n(Cc2cccc([N+](=O)[O-])c2)c1=O)N1CCc2ccccc2C1,-,-,-,59,-,-
O=C(C[C@@H]1CC[C@@H](NC(=O)c2ccccc2)[C@H](CO)O1)Nc1ccc(-c2ccccc2)cc1,-,.,.,.,-,.
O=[N+]([O-])c1ccc(Nc2cccc3c2[nH]c2c(-c4ccccc4)nccc23)c([N+](=O)[O-])c1,-,-,-,-,.,79
